Results from ChEMBL document CHEMBL1124809, “Synthesis and biological evaluation of analogues of Pro-Leu-Gly-NH2 modified at the leucyl residue” (J Med Chem, 1990).
The source made the active and inactive calls. The rule behind the calls is not given here. Where a SMILES comes first, the peptide text is derived from it. [ ]: non-standard residue; d: D form. Phe(4-NO2) = N[C@@H](Cc1ccc([N+](=O)[O-])cc1)C(=O)O; Phg = N[C@H](C(=O)O)c1ccccc1; Nle = CCCC[C@H](N)C(=O)O; Nva = CCC[C@H](N)C(=O)O; Abu = CC[C@H](N)C(=O)O

Columns and labels:
[1] = target: D(2) dopamine receptor (Bos taurus) (UniProt P20288); experiment: Ability to enhance the binding of [3H]ADTN to dopamine receptor D2 isolated from bovine striatal membranes; inactive
Sequence of D(2) dopamine receptor (Bos taurus) (P20288 whole entry): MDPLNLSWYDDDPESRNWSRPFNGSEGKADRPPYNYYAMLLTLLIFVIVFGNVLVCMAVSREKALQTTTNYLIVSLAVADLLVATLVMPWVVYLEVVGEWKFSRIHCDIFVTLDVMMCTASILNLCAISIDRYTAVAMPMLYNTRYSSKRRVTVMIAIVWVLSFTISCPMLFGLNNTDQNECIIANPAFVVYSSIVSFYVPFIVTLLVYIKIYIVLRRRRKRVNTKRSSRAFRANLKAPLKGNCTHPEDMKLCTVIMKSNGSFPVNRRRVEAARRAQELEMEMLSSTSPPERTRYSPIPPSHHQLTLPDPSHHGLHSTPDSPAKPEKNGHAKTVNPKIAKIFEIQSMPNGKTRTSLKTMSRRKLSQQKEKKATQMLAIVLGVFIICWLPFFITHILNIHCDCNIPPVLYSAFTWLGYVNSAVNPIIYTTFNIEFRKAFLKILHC
Summary of the method: (§1)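 Membranes from freshly dissected bovine caudate, homogenized in 50 mM Tris-HCl/1 mM EDTA pH 7.4, centrifuged twice at 27000g. Resuspended in Tris-HCl with ascorbate, MnCl2, DTT, PMSF, soybean trypsin inhibitor and bacitracin. 0.2–0.3 mg protein incubated with 8 nM [3H]ADTN ± peptide (10⁻¹²–10⁻⁴ M) for 10 min at 37 °C in triplicate. GF/B filtration, scintillation counting, % increase in specific binding over control.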

[2] = target: D(2) dopamine receptor (Bos taurus) (UniProt P20288); experiment: Ability to enhance the binding of [3H]-ADTN to Dopamine receptor D2 isolated from bovine caudate membranes at 1 uM concentration; summary of the method: as §1
[3] = target: D(2) dopamine receptor (Bos taurus) (UniProt P20288); experiment: Ability to enhance the binding of [3H]ADTN to Dopamine receptor D2 isolated from bovine striatal membranes; maximum effect at 0.1 uM; summary of the method: as §1
[4] = target: D(2) dopamine receptor (Bos taurus) (UniProt P20288); experiment: Ability to stimulate the binding of [3H]ADTN to Dopamine receptor D2 isolated from bovine striatal membranes at 1 uM concentration; summary of the method: as §1

| SMILES | Activity [1] | further results |
| --- | --- | --- |
| NC(=O)CNC(=O)[C@H](CCc1ccccc1)NC(=O)[C@@H]1CCCN1 | inactive | – |
| CC(C)C[C@H](NC(=O)[C@@H]1CCCN1)C(=O)NCC(N)=O (H-Pro-Leu-Gly-NH2) | – | Stimulation [2]: 27% |
| NC(=O)CNC(=O)[C@@H](NC(=O)[C@@H]1CCCN1)c1ccccc1 (H-Pro-[Phg]-Gly-NH2) | inactive | – |
| NC(=O)CNC(=O)[C@H](CCc1ccccc1)NC(=O)[C@H]1CCCN1 | inactive | – |
| CCCC[C@H](NC(=O)[C@@H]1CCCN1)C(=O)NCC(N)=O (H-Pro-[Nle]-Gly-NH2) | – | Activity [3]: Active |
| COc1ccc(C[C@H](NC(=O)[C@@H]2CCCN2)C(=O)NCC(N)=O)cc1 (H-Pro-Tyr(Me)-Gly-NH2) | inactive | – |
| NC(=O)CNC(=O)[C@H](Cc1ccc([N+](=O)[O-])cc1)NC(=O)[C@@H]1CCCN1 (H-Pro-[Phe(4-NO2)]-Gly-NH2) | inactive | – |
| NC(=O)CNC(=O)[C@H](Cc1ccccc1)NC(=O)[C@@H]1CCCN1 (H-Pro-Phe-Gly-NH2) | – | Stimulation [4]: 31% |

Second part, led by results:

| Activity [1] | SMILES | further results |
| --- | --- | --- |
| inactive | CC[C@H](C)[C@H](NC(=O)[C@@H]1CCCN1)C(=O)NCC(N)=O (H-Pro-Ile-Gly-NH2) | – |
| inactive | CC[C@H](NC(=O)[C@@H]1CCCN1)C(=O)NCC(N)=O (H-Pro-[Abu]-Gly-NH2) | – |
| inactive | CCC[C@H](NC(=O)[C@@H]1CCCN1)C(=O)NCC(N)=O (H-Pro-[Nva]-Gly-NH2) | – |
